Data set [1] addresses 5-hydroxytryptamine receptor 5A (Homo sapiens) (UniProt P47898). Description: Inhibition of human 5HT5 receptor expressed in CHO cells at 100 nM. Type of data set: cell-based.
The target of data set [2] is 5-hydroxytryptamine receptor 4 (Homo sapiens) (UniProt Q13639). The data set can be described thus: Inhibition of human 5HT4 receptor expressed in CHO cells at 100 nM. Type of data set: cell-based.
Data set [3] in a line: Drug level in Sprague-Dawley rat plasma at 3 mg/kg, ip after 1 hr. Type of data set: ADME, organism-based. Also noted: dose 3 mg/kg, route intraperitoneal. The essentials: (§1)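 Rats given a single 3 mg/kg ip or 100 mg/kg oral dose; plasma and brain concentrations measured over time to assess brain/plasma ratio.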
A short description of data set [4]: Ratio of drug level in brain to plasma in rat at 3 mg/kg, ip or 100 mg/kg, po. Type of data set: ADME, organism-based. The following applies: read-out: BPR. The essentials:
(§2)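 Rats given a single dose, 3 mg/kg ip or 100 mg/kg oral; drug concentrations measured in plasma and brain at timed points after dosing; brain/plasma concentration ratio calculated.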

The nature of data set [5]: Drug level in Sprague-Dawley rat brain at 100 mg/kg, po after 1 hr. Type of data set: ADME, organism-based. Also noted: dose 100 mg/kg, route oral. The conditions noted are these: read-out: Drug uptake. The essentials: as §1
The nature of data set [6]: Drug level in Sprague-Dawley rat brain at 3 mg/kg, ip after 0.5 hr. Also noted: dose 3 mg/kg, route intraperitoneal. The following applies: read-out: Drug uptake. Type of data set: ADME, organism-based. The essentials:
as §1

Data set [7] can be described thus: Ratio of drug level in brain to plasma in Sprague-Dawley rat at 3 mg/kg, ip after 0.5 hr. Details: dose 3 mg/kg, route intraperitoneal. Type of data set: ADME, organism-based. The conditions noted are these: read-out: BPR. The essentials:
as §2

A short description of data set [8]: Volume of distribution in dog at 1 mg/kg, iv. It counts as ADME, organism-based, Canis lupus familiaris. Also noted: dose 1 mg/kg, route intravenous. The conditions noted are these: in vivo, read-out: Vdss.
Data set [9] is described as follows: Drug level in Sprague-Dawley rat brain at 100 mg/kg, po after 0.5 hr. Type of data set: ADME, organism-based. Details: dose 100 mg/kg, route oral. The conditions noted are these: read-out: Drug uptake. The essentials:
as §1

Data set [10] in a line: Cmax in dog at 5 mg/kg, po. Details: dose 5 mg/kg, route oral. The following applies: in vivo. Type of data set: ADME, organism-based, Canis lupus familiaris.
In data set [11] the target is T1, 5-hydroxytryptamine receptor 1F (Homo sapiens) (UniProt P30939).
T1 sequence (whole entry): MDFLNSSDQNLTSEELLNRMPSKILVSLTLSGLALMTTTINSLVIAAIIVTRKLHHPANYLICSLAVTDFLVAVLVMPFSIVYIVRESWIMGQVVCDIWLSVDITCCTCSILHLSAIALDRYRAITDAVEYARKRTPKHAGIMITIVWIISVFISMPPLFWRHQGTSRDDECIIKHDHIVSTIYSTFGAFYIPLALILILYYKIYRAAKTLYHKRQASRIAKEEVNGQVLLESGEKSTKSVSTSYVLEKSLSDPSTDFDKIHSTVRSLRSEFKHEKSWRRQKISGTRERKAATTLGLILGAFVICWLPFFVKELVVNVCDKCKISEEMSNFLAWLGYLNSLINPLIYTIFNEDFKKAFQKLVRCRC
The data set can be described thus: Displacement of [3H]5-HT from human 5HT1F receptor expressed in CHO cells at 1 uM. Type of data set: cell-based. In general terms: Loss of bound radioactivity is the signal in a displacement assay; it reports binding, not function.

Data set [12] in a line: Ratio of drug level in brain to plasma in Sprague-Dawley rat at 100 mg/kg, po after 2 hrs. Details: dose 100 mg/kg, route oral. The conditions noted are these: read-out: BPR. It counts as ADME, organism-based. The essentials: as §2
Data set [13] in a line: Ratio of drug level in brain to plasma in Sprague-Dawley rat at 3 mg/kg, ip after 0.25 hr. Type of data set: ADME, organism-based. Also noted: dose 3 mg/kg, route intraperitoneal. The conditions noted are these: read-out: BPR. The method, boiled down: as §2
The nature of data set [14]: Metabolic stability in mouse liver microsomes. Type of data set: ADME, Microsome. For orientation: Microsomes from liver hold many membrane-bound enzymes, among them those of drug oxidation.
The nature of data set [15]: Drug level in Sprague-Dawley rat brain at 100 mg/kg, po after 0.25 hr. It counts as ADME, organism-based. Details: dose 100 mg/kg, route oral. The conditions noted are these: read-out: Drug uptake. The essentials:
as §1

Data set [16] relates to Rattus norvegicus. Description: Increase in GABA level in rat frontal cortex at 10 mg/kg, sc. It counts as functional, organism-based. Details: dose 10 mg/kg. The essentials: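 Frontal cortex extracellular GABA, glutamate and norepinephrine measured in rats after 10 mg/kg sc; in antagonist tests, 5-HT₆ antagonist 10 mg/kg sc given before agonist; comparison with vehicle, significance P < 0.05.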

Data set [17] is described as follows: Drug level in Sprague-Dawley rat plasma at 3 mg/kg, ip after 4 hrs. Type of data set: ADME, organism-based. Details: dose 3 mg/kg, route intraperitoneal. The essentials: as §1
Data set [18] is described as follows: Metabolic stability in dog liver microsomes. It counts as ADME, Canis lupus familiaris, Microsome.
A short description of data set [19]: Drug level in Sprague-Dawley rat plasma at 100 mg/kg, po after 1 hr. Type of data set: ADME, organism-based. Details: dose 100 mg/kg, route oral. The essentials:
as §1

In data set [20] the target is Beta-2 adrenergic receptor (Homo sapiens) (UniProt P07550). Description: Displacement of radio ligand from beta-2 adrenergic receptor at 100 nM.
The nature of data set [21]: Aqueous solubility at pH 3 to […]. Type of data set: physicochemical.
Data set [22] can be described thus: Oral bioavailability in dog at 5 mg/kg. It counts as ADME, organism-based, Canis lupus familiaris. The conditions noted are these: in vivo.

Results on one compound are retold here after ChEMBL document CHEMBL1138245, “Discovery of N1-(6-chloroimidazo[2,1-b][1,3]thiazole-5-sulfonyl)tryptamine as a potent, selective, and orally active 5-HT(6) receptor agonist” (J Med Chem, 2007).

The source made the active and inactive calls.

Beta-2 adrenergic receptor (Homo sapiens), sequence (P07550 whole entry, looked up): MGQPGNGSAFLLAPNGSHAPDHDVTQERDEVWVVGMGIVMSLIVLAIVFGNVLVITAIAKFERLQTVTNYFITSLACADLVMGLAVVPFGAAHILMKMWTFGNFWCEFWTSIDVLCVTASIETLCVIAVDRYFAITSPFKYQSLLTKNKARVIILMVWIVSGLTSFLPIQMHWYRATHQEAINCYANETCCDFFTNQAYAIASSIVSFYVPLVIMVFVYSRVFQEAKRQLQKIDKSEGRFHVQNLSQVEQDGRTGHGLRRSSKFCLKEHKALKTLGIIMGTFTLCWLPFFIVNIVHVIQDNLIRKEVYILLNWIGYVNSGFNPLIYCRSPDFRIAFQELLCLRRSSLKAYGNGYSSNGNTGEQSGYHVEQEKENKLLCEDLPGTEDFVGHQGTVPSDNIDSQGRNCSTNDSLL
5-hydroxytryptamine receptor 5A (Homo sapiens), sequence (P47898 whole entry): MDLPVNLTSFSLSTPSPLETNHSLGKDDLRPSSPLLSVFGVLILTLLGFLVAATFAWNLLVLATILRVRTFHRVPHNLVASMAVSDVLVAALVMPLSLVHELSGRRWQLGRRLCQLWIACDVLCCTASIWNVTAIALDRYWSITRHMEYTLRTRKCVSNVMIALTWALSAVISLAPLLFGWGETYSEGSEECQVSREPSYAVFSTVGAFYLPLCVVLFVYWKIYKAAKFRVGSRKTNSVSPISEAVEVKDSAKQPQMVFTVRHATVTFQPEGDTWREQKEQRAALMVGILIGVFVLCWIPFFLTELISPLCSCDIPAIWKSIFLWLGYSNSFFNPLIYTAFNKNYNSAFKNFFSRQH
5-hydroxytryptamine receptor 4 (Homo sapiens), sequence (Q13639 whole entry): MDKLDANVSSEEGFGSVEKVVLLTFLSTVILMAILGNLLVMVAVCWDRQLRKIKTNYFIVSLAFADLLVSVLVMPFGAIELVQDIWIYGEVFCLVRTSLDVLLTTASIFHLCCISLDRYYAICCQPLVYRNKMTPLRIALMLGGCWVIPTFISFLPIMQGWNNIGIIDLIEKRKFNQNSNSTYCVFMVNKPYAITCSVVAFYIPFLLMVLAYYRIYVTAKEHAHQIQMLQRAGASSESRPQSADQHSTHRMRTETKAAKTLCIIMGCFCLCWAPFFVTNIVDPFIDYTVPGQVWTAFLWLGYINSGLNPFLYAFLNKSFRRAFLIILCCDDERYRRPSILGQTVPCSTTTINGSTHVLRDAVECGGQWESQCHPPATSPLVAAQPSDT

By inhibition is commonly meant the relative decrease from the control value, in per cent. Read a low inhibition as a response near the control. As usually defined, the Cmax is the maximum level reached in the sampled fluid or tissue. For orientation: half-life means the time needed for the level to fall by half in the phase considered. A high value points to slow loss. The term solubility denotes how much of the substance goes into solution per volume. High values mean a readily soluble substance, low ones a poorly soluble substance. What is called bioavailability is dose-corrected exposure relative to a reference, in per cent. As for `NCCc1cn(S(=O)(=O)c2c(Cl)nc3sccn23)c2ccccc12`, the inhibition in data set [1] and in [2] was under 50% throughout. The values for the concentration at 1 h in data set [3], in data set [5] and in data set [19] were 21 ng/mL, 45.1 ng/mL and 312 ng/mL, respectively. In [4], the Kp worked out at 0.1. The concentration at 0.5 h was found to be 11.5 ng/mL in data set [6] and 194 ng/mL in data set [9]. In data set [7], the Kp at 0.5 h stood at 0.17. In [8], the Vd came to 7.9 L/kg. The compound also registered a Cmax in [10] of 130 ng/mL. Besides, the Activity is 40% in data set [11] and under 50% in [20]. The Kp at 2 h in [12] was determined as 0.25. In data set [13], the Kp at 0.25 h turned out to be 0.09. In addition, the half-life in data set [14] was over 60 min; in data set [18], 26 min. The concentration at 0.25 h in [15] worked out at 12.5 ng/mL. The outcome in data set [16] was Active. Moreover, the concentration at 4 h in [17] turned out to be 4.3 ng/mL. Besides, the solubility in [21] was over 10000 µg/mL. The compound also had a bioavailability in [22] of 55%.
